What is called IC50 is the concentration that inhibits the measured activity by half. A word on the inhibition: it is the relative decrease from the control value, in per cent.

In assay [1] the test system is Rattus norvegicus. Briefly: Antiinflammatory activity in Sprague-Dawley rat assessed as protection against carrageenan-induced paw edema at 50 mg/kg, po administered 1 hr before carrageenan challenge measured after 3 hrs relative to control. Format: functional. An outline of the steps:
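Sprague-Dawley rats of either sex, 150–250 g, fasted 18 h, n = 4 per group, each group run against a vehicle control. Dosed orally at 50 mg/kg in freshly made 0.2% agar suspension. One hour later, 0.1 ml of 1% carrageenan in saline was injected subplantar into the right hind paw. Paw volume was read by plethysmometer at 3 h. % protection = (control − test)/control × 100.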

Assay [2] in a line: Inhibition of NF-kappaB expressed in HEK293 cells assessed as inhibition of TNF-alpha-induced transcriptional activation treated 24 hrs before TNFalpha challenge measured after 20 to 24 hrs by luciferase assay. Type of assay: cell-based. The procedure, abridged:
(§1)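 HEK/NF-κB cells stably carrying an NF-κB response element driving luciferase. Plated at 5×10^4 cells/well and held 24 h at 37 °C, 5% CO2. Compounds in 0.1% DMSO were added to replicate wells for 24 h, then TNF-α was added and cells were incubated 20–24 h. Bright-Glo lysis/substrate was added and luminescence read. The replicate mean was normalized to the maximal control.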

Assay [3] deals with Transcription factor Jun (Homo sapiens) (UniProt P05412). Briefly: Inhibition of AP1 expressed in HEK293 cells assessed as inhibition of PMA-induced transcriptional activation at 10 uM treated 24 hrs before PMA challenge measured after 20 to 24 hrs by luciferase assay relative to control.
Transcription factor Jun (Homo sapiens), sequence (P05412 whole entry): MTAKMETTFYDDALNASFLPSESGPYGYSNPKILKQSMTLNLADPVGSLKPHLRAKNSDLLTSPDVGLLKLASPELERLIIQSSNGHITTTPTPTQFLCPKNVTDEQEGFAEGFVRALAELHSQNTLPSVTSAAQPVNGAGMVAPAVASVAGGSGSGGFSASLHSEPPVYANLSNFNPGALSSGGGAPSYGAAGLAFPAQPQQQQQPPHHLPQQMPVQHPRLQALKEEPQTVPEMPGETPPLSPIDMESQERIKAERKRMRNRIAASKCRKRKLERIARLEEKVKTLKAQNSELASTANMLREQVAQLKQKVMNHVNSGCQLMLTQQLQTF
The subject of assay [4] is HEK293. Put plainly: Inhibition of NF-kappaB expressed in HEK293 cells assessed as inhibition of TNF-alpha-induced transcriptional activation at 10 uM treated 24 hrs before TNFalpha challenge measured after 20 to 24 hrs by luciferase assay relative to control. Type of assay: cell-based. An outline of the steps:
as §1

Take `CNc1nc(C)c(-c2nc3ccccc3c(=O)n2-c2ccc(C(C)=O)cc2)s1`: the Activity in assay [1] was found to be 42%. Moreover, in assay [2], the IC50 was determined as 5.5 µM. Besides, the inhibition came out at 0% in assay [3] and 71% in assay [4].

On to `Cc1nc(Nc2ccccc2)sc1-c1nc2ccccc2c(=O)n1-c1ccc(Cl)cc1`, for which the Activity in assay [1] amounted to 72%. Besides, the IC50 in assay [2] worked out at 5.5 µM. Besides, the inhibition was 9% in assay [3] and 79% in assay [4].

Take `O=c1c2ccccc2nc(-c2sc(Nc3ccc(Cl)cc3)nc2-c2ccccc2)n1-c1ccccc1`: the inhibition turned out to be 27% in assay [3] and 0% in assay [4].

On to `CC(=O)c1ccc(-n2c(-c3sc(Nc4ccc(Cl)cc4)nc3-c3ccccc3)nc3ccccc3c2=O)cc1`, for which the Activity in assay [1] is recorded as 23%. Also, the inhibition in assay [3] worked out at 31%; in assay [4], 0%.

For the molecule `CC(=O)c1ccc(-n2c(-c3sc(Nc4ccccc4)nc3C)nc3ccccc3c2=O)cc1`, the inhibition was determined as 7% in assay [3] and 15% in assay [4].

As for `CC(=O)c1ccc(-n2c(-c3sc(Nc4ccc(Cl)cc4)nc3C)nc3ccccc3c2=O)cc1`, the Activity in assay [1] is listed as 13%. Moreover, the figures for the inhibition in assay [3] and in assay [4] were 2% and 0%, respectively.

For the molecule `Cc1nc(Nc2ccccc2)sc1-c1nc2ccccc2c(=O)n1-c1ccccc1Cl`, the inhibition came out at 21% in assay [3] and 6% in assay [4].

Take `O=c1c2ccccc2nc(-c2sc(Nc3ccc(Cl)cc3)nc2-c2ccccc2)n1-c1ccccc1Cl`: the Activity in assay [1] was found to be 61%. Moreover, the inhibition in assay [3] is 0%; in assay [4] it was 24%.

For the molecule `Cc1nc(Nc2ccc(Cl)cc2)sc1-c1nc2ccccc2c(=O)n1-c1ccccc1`, in assay [1], the Activity was found to be 4%. The inhibition in assay [3] and in assay [4] was 0% each time.

As to `Cc1ccccc1-n1c(-c2sc(Nc3ccccc3)nc2C)nc2ccccc2c1=O`, the Activity in assay [1] was found to be 42%. Moreover, the inhibition turned out to be 60% in assay [3] and 21% in assay [4].

Turning to `Cc1nc(Nc2ccc(Cl)cc2)sc1-c1nc2ccccc2c(=O)n1-c1ccc(Cl)cc1`, the Activity in assay [1] is 38%. Also, the IC50 in assay [2] came out at 3.3 µM. The values for the inhibition in assay [3] and in assay [4] were 84% and 96%, respectively.

Consider `Cc1nc(Nc2ccccc2)sc1-c1nc2ccccc2c(=O)n1-c1ccccc1`, for which the Activity in assay [1] came to 12%. Further, the inhibition in assay [3] turned out to be 16%; in assay [4] it was 25%.

With `COc1ccccc1-n1c(-c2sc(Nc3ccc(Cl)cc3)nc2C)nc2ccccc2c1=O`, the Activity in assay [1] came out at 27%.

For the molecule `COc1ccc(-n2c(-c3sc(Nc4ccc(Cl)cc4)nc3C)nc3ccccc3c2=O)cc1`, in assay [1], the Activity worked out at 5%. The inhibition in assay [3] and in assay [4] was 0% throughout.

Turning to `Cc1ccccc1-n1c(-c2sc(Nc3ccc(Cl)cc3)nc2C)nc2ccccc2c1=O`, in assay [1], the Activity stood at 45%.

For `Cc1cccc(-n2c(-c3sc(Nc4ccc(Cl)cc4)nc3C)nc3ccccc3c2=O)c1`, the inhibition came to 39% in assay [3] and 2% in assay [4].

With `CNc1nc(-c2ccccc2)c(-c2nc3ccccc3c(=O)n2-c2ccc(C(C)=O)cc2)s1`, the figures for the inhibition in assay [3] and in assay [4] were 15% and 4%, respectively.

Turning to `Cc1ccccc1-n1c(-c2sc(Nc3ccc(Cl)cc3)nc2-c2ccccc2)nc2ccccc2c1=O`, in assay [1], the Activity is 51%. The inhibition is 32% in assay [3] and 27% in assay [4].

In the case of `CC(=O)c1ccc(-n2c(-c3sc(Nc4ccc(Cl)cc4)nc3N)nc3ccccc3c2=O)cc1`, the Activity in assay [1] stood at 53%. The inhibition turned out to be 2% in assay [3] and 12% in assay [4].

As to `Cc1ccc(Nc2nc(-c3ccccc3)c(-c3nc4ccccc4c(=O)n3-c3ccc(Cl)cc3)s2)cc1`, the inhibition in assay [3] and in assay [4] was 0% in each case.

On to `Cc1nc(Nc2ccc(Cl)cc2)sc1-c1nc2ccccc2c(=O)n1-c1ccccc1Cl`, for which, in assay [1], the Activity was 58%. Further, the inhibition in assay [3] worked out at 21%; in assay [4] it was 60%.

Regarding `CNc1nc(C)c(-c2nc3ccccc3c(=O)n2-c2ccc(Cl)cc2)s1`, the Activity in assay [1] came to 71%. Also, in assay [2], the IC50 came out at 3.3 µM. Also, the figures for the inhibition in assay [3] and in assay [4] were 82% and 93%, respectively.

Turning to `CNc1nc(C)c(-c2nc3ccccc3c(=O)n2-c2ccccc2C)s1`, in assay [1], the Activity is listed as 35%. The inhibition was 67% in assay [3] and 16% in assay [4].

For the molecule `Cc1ccc(-n2c(-c3sc(Nc4ccc(Cl)cc4)nc3C)nc3ccccc3c2=O)cc1`, the Activity in assay [1] is 37%. The inhibition worked out at 2% in assay [3] and 12% in assay [4].

In the case of `CNc1nc(C)c(-c2nc3ccccc3c(=O)n2-c2cccc(C)c2)s1`, the inhibition in assay [3] came to 20%; in assay [4], 10%.

With `Nc1nc(Nc2ccc(Cl)cc2)sc1-c1nc2ccccc2c(=O)n1-c1ccc(Cl)cc1`, the Activity in assay [1] is 37%. In addition, the inhibition in assay [3] and in assay [4] was 0% throughout.

The record behind these values is ChEMBL document CHEMBL1137748, “Design, synthesis and characterization of novel 2-(2,4-disubstituted-thiazole-5-yl)-3-aryl-3H-quinazoline-4-one derivatives as inhibitors of NF-kappaB and AP-1 mediated transcription activation and as potential anti-inflammatory agents” (Eur J Med Chem, 2009).
